Results collected from several papers.
Compare with care: the assays were run in different laboratories.
CDK1: Cyclin-dependent kinase 1 (CDK1, Homo sapiens, UniProt P06493)
CDK9: Cyclin-dependent kinase 9 (CDK9, Homo sapiens, UniProt P50750)

NC/C(=C\F)COc1cccc(Cn2c(=S)[nH]c(=O)c3[nH]cnc32)c1 gave a remaining activity of 9.08% (Myeloperoxidase (Mus musculus, UniProt P11247); enzyme activity, inhibitor; 0.25 µM).
With C[C@]1(O)CCCN(c2nc(Nc3ccc(S(=O)(=O)N[C@@H]4CCN(CC5CCN(c6ccc(C7CCC(=O)NC7=O)cc6F)CC5)C[C@H]4F)cc3F)ncc2C(F)(F)F)C1 (stereo partly shown) the Dmax was 26% (CDK1; protein level, degrader, western blot; TOV21G).
For COc1cc(Br)cc(C2NC(=O)NC(C)=C2C(=O)OCc2ccccc2)c1O (stereo not shown), the inhibition was over 60% (Voltage-dependent T-type calcium channel subunit alpha-1H (CACNA1H, Homo sapiens, UniProt O95180); ion current, inhibitor, patch clamp; HEK293; 10 µM).
For CC(C)(C)c1cnc(CSc2cnc(NC(=O)C3CCN(C(=O)CCCCCCN4Cc5cc6c(cc5C4)C(=O)N(C4CCC(=O)NC4=O)C6=O)CC3)s2)o1 (stereo not shown), the inhibition was 95.8% (CDK9; protein level, degrader, western blot; TC-71; 25 nM).
With C[C@]1(O)CCCN(c2nc(Nc3ccc(S(=O)(=O)N[C@H]4CC[C@H](CN5CCN(c6ccc(C7CCC(=O)NC7=O)c(F)c6)CC5)CC4)cc3F)ncc2C(F)(F)F)C1 (stereo partly shown) the Dmax was 73% (CDK1; protein level, degrader, western blot; TOV21G).
With Cc1cc2c(C(N)=O)c(N)n(-c3c(C)ccc(O)c3C)c2nc1C the inhibition was 20.4% (Proto-oncogene tyrosine-protein kinase Src (SRC, Homo sapiens, UniProt P12931); enzyme activity, inhibitor, TR-FRET; 1.524 nM).
The inhibition of C#Cc1cc(-c2cc(Nc3nc(N[C@@H](C)c4ccc(F)cn4)ncc3Cl)n[nH]2)ccc1C=O is reported as 4.48% (Serine/threonine-protein kinase Sgk2 (SGK2, Homo sapiens, UniProt Q9HBY8); enzyme activity, inhibitor; 0.2 µM).
The remaining binding of COc1ccc2oc(-c3ccc4nc(N)oc4c3)c/c(=N\c3ccccc3NC(=O)CCN)c2c1 is reported as 103% (5'-AMP-activated protein kinase catalytic subunit alpha-2 (PRKAA2, Homo sapiens, UniProt P54646); binding; 1 µM).
C1=C/COCc2cc(ccc2OCCN2CCCC2)Nc2nccc(n2)-c2cccc(c2)COC/1 gave a remaining binding of 80% (Tyrosine-protein kinase Mer (MERTK, Homo sapiens, UniProt Q12866); binding; 0.1 µM).
CC(C)(C)c1cnc(CSc2cnc(NC(=O)C3CCN(C(=O)CCCCCCCCCCN4Cc5cc6c(cc5C4)C(=O)N(C4CCC(=O)NC4=O)C6=O)CC3)s2)o1 (stereo not shown) gave an inhibition of 89.1% (CDK9; protein level, degrader, western blot; TC-71; 25 nM).
C[C@H]1CN(c2ccc(C3CCC(=O)NC3=O)cc2F)CCN1CC12CCC(NS(=O)(=O)c3ccc(Nc4ncc(C(F)(F)F)c(N5CCC[C@](C)(O)C5)n4)c(F)c3)(CC1)CO2 (stereo partly shown) gave a Dmax of 32% (CDK1; protein level, degrader, western blot; TOV21G).
For CC(C)(C)c1cnc(CSc2cnc(NC(=O)C3CCN(C(=O)CCCCCN4Cc5cc6c(cc5C4)C(=O)N(C4CCC(=O)NC4=O)C6=O)CC3)s2)o1 (stereo not shown), the inhibition was 93.4% (CDK9; protein level, degrader, western blot; TC-71; 25 nM).
The remaining binding of CCCCC(=O)Nc1ccc(-c2ccc3ncn(CCC)c(=O)c3c2)cn1 is reported as 100% (Ankyrin repeat and protein kinase domain-containing protein 1 (ANKK1, Homo sapiens, UniProt Q8NFD2); binding, competition with immobilised ligand; 0.5 µM).
